# Assay results from paper PMC9075022 (Research in Pharmaceutical Sciences, 2022).
# Where two headings read alike, the source gives them in different places.
# Experiments:
# P. falciparum = conditions: cited from earlier work
# PC12 cell line = test: In vitro antiproliferative MTT assay, PC12; type: cell-based, rat; conditions: 48 h
# How it was run: (§1)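 PC12 (rat pheochromocytoma) or fibroblast cells at 5000/well in DMEM with 10% heat-inactivated FBS, penicillin 100 U/mL and streptomycin 100 μg/mL, grown 24 h. At 80% confluence, test compound or docetaxel/cisplatin controls were added at 1–360 μg/mL for 48 h. MTT (5 mg/mL in PBS pH 7.4) added for 3–4 h; formazan dissolved in DMSO, read at 570 nm. Triplicate; IC50 calculated.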
# formation of β-hematin = test: In vitro β-hematin inhibition assay; type: biochemical; conditions: 200 μg/mL, 60 °C, 24 h; positive if more than 90%
# How it was run: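 Heme detoxification (ITHD) assay. Hemin chloride was dissolved in DMSO and diluted to 60 μg/mL in 1 M acetate buffer pH 4.5. Tween 20 stock was 0.012 g/L; compound was dissolved in DMSO. Hemin, sample and Tween were mixed 9:9:2 in triplicate, final 200 μg/mL. Controls: hemin-free matrix blanks, DMSO negative, chloroquine phosphate positive. Incubated 60 °C, 24 h; mixed and absorbance read at 405 nm.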
# fibroblast cell line = test: In vitro antiproliferative MTT assay, fibroblast; type: cell-based; conditions: 48 h
# How it was run: as §1
# PC12 cells = test: Cellular uptake by fluorescent microscopy; type: cell-based, rat; conditions: 100 μg/mL, 24 h incubation, 37 °C
# How it was run: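 PC12 cells at 5 × 10^4 cells/well in DMEM with 10% FBS and antibiotics, kept at 37 °C in 5% CO2. Exposed to test compound at 37 °C for 24 h. Washed three times with cold PBS, then 3 min in sterile distilled water. Intrinsic compound fluorescence imaged without staining by fluorescence microscopy (bright field, DAPI, GFP channels), compared with untreated cells.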
structure (smiles),measurement,setting,value
Cc1occc(=O)c1O [Maltol],inhibition of growth of P. falciparum compared to control,P. falciparum; 0.01 mM,about 15%
same,inhibition of growth of P. falciparum compared to control,P. falciparum; 0.10 mM,~50%
"N.N.[Cl][Pt][Cl] [cisplatin, reference compound]",IC50 against PC12,PC12 cell line,8 mg/L
"Cc1c(OCc2ccccc2)c(=O)ccn1CCCO [alcoholic precursor, 3-(benzyloxy) -1-(3-hydroxypropyl) -2-methylpyridin-4(1H)-one]",toxicity against PC12 in words,PC12 cell line; 1-360 μg/mL,didn’t display remarkable toxicity in defined concentrations
"Cc1c(OCc2ccccc2)c(=O)ccn1CCCOC(=O)c1ccc(Cl)cc1Cl [7a, 3-(3-(benzyloxy)-2-methyl-4-oxopyridin-1(4H)-yl) propyl 2,4-dichlorobenzoate]",Heme inhibition (%),formation of β-hematin,39%
same,IC50 against PC12,PC12 cell line,37 mg/L
same,IC50 on fibroblast cell line,fibroblast cell line,44 mg/L
same,cellular uptake (fluorescent emission),PC12 cells,cellular uptake potential
